In ChEMBL document CHEMBL1124913, “Aqua[1-(2,6-dichloro-4-hydroxyphenyl)-2- phenylethylenediamine](sulfato)platinum-(II) complexes with variable substituents in the 2-phenyl ring. 1. Synthesis and antitumor and estrogenic properties” (J Med Chem, 1990):
Several values for one entry are separate records, joined by “and”; a condition that tells them apart may be missing. Identical values can stand only once.

What was measured:
[1] = test system: P388; assay: In vivo for antitumor effect on P388 Leukemia of the CDF1 and median survival time of the animals in days was reported at a concentration of 40 uM/Kg; assay type: functional, organism-based; conditions: Mus musculus
In short: (§1)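 P388 leukemia was passaged in female DBA/2 mice. Female CDF1 mice (18–22 g) received 1×10^6 cells ip in PBS on day 0. Groups of six (ten for solvent control) were dosed ip with aqueous solutions on days 1, 5 and 9. Median survival time = X + Y/2, with X and Y the first days reaching N/2 and N/2 + 1 deaths. %T/C = treated/control median survival ×100.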

[2] = biological target: T1, Estrogen receptor (Mus musculus) (UniProt O08537+P19785); assay: Administered subcutaneously on three consecutive days at a dose of 1000 uM /Kg.; assay type: functional
In short: (§2)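 Immature female NMRI mice, 19 days old, in groups of six. Compounds were dissolved in water and given as 0.1 mL sc on days 1, 2 and 3; controls got vehicle and standards got estrone 0.4 μg. Animals were killed 24 h after the last dose. Uteri were fixed in Bouin solution, dried at 100 °C for 18 h and weighed. E = [uterine dry weight (mg)/body weight (g)]100, and estrogenic effect = (E_T − E_V)/(E_S − E_V)100.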

[3] = test system: Mus musculus; assay: Ratio of median survival time of tested group to that of control group of animals was reported at a concentration of 20 uM/Kg; assay type: functional, organism-based; in short: as §1
[4] = test system: Mus musculus; assay: Ratio of median survival time of tested group to that of control group of animals was reported at a concentration of 10 uM/Kg; assay type: functional, organism-based; in short: as §1
[5] = test system: P388; assay: In vivo for antitumor effect on P388 Leukemia of the CDF1 and median survival time of the animals in days was reported at a concentration of 10 uM/Kg; assay type: functional, organism-based; conditions: Mus musculus; in short: as §1
[6] = biological target: T1, Estrogen receptor (Mus musculus); assay: (§3) Administered subcutaneously on three consecutive days at a dose of 100 uM /Kg.; assay type: functional; in short: as §2
[7] = test system: P388; assay: In vivo for antitumor effect on P388 Leukemia of the CDF1 and median survival time of the animals in days was reported at a concentration of 20 uM/Kg; assay type: functional, organism-based; conditions: Mus musculus; in short: as §1
[8] = test system: P388; assay: In vivo for antitumor effect on P388 Leukemia of the CDF1 mouse at dose 40 uM/kg administered intraperitoneally; assay type: functional, organism-based; in short: as §1
[9] = test system: P388; assay: In vivo for antitumor effect on P388 Leukemia of the CDF1 mouse at dose 20 uM/kg administered intraperitoneally; assay type: functional, organism-based; in short: as §1
[10] = biological target: T1, Estrogen receptor (Mus musculus); assay: (§4) Administered subcutaneously on three consecutive days at a dose of 10 uM /Kg.; assay type: functional; in short: as §2
[11] = test system: Mus musculus; assay: Ratio of median survival time of tested group to that of control group of animals was reported at a concentration of 40 uM/Kg; assay type: functional, organism-based; in short: as §1
[12] = biological target: T1, Estrogen receptor (Mus musculus); assay: as §4; assay type: functional; in short: as §2; remark: listed apart in the source
[13] = biological target: T1, Estrogen receptor (Mus musculus); assay: Administered subcutaneously on three consecutive days at a dose of 1000 uM /Kg; assay type: functional; in short: as §2
[14] = test system: P388; assay: In vivo antitumor effect on P388 Leukemia in CDF1 mice, median survival time in days at 10 uM/kg; assay type: functional, organism-based; conditions: Mus musculus; in short: as §1
[15] = test system: P388; assay: In vivo for antitumor effect on P388 Leukemia of the CDF1 mouse at dose 10 uM/kg administered intraperitoneally; assay type: functional, organism-based; in short: as §1
[16] = biological target: T1, Estrogen receptor (Mus musculus); assay: as §3; assay type: functional; in short: as §2; remark: listed apart in the source
[17] = test system: P388; assay: In vivo for antitumor effect on P388 Leukemia of the CDF1, and median survival time of the animals in days was reported at a concentration of 40 uM/Kg; assay type: functional, organism-based; conditions: Mus musculus; in short: as §1
[18] = test system: P388; assay: In vivo antitumor effect on P388 Leukemia in CDF1 mice, median survival time in days at 20 umol/kg; assay type: functional, organism-based; conditions: Mus musculus; in short: as §1
[19] = biological target: T1, Estrogen receptor (Mus musculus); assay: Estrogenic effect on subcutaneous 100 uM/kg dose for 3 days; assay type: functional; in short: as §2
[20] = biological target: T1, Estrogen receptor (Mus musculus); assay: Estrogenic effect on subcutaneous 1000 umol/kg dose for 3 days; assay type: functional; in short: as §2
[21] = biological target: T1, Estrogen receptor (Mus musculus); assay: Estrogenic effect on subcutaneous 10 uM/kg dose for 3 days; assay type: functional; in short: as §2
[22] = test system: Mus musculus; assay: Ratio of median survival time of tested group to control group at 5 umol/kg; assay type: functional, organism-based; in short: as §1
[23] = test system: P388; assay: In vivo antitumor effect on P388 Leukemia in CDF1 mice, median survival time in days at 5 umol/kg; assay type: functional, organism-based; conditions: Mus musculus; in short: as §1
[24] = test system: P388; assay: In vivo antitumor effect on P388 Leukemia in CDF1 mice at 5 umol/kg intraperitoneal dose; assay type: functional, organism-based; conditions: Mus musculus; in short: as §1

Estrogenic effect [2] | Estrogenic effect [6] | Estrogenic effect [10] | Estrogenic effect [12] | Estrogenic effect [13] | Estrogenic effect [16] | Substance | MST [1] | T/C [3] | T/C [4] | MST [5] | MST [7] | T-C [8] | T-C [9] | T/C [11] | MST [14] | T-C [15] | MST [17] | other results
20 and 52 | 11 and 13 | 1% and 0% | 9 and 11 | – | – | Aqua [threo-1-(-2-fluoro-4-hydroxyhenyl)-2-(2,6-dichloro-4-hydroxyphenyl) ethylenediamine](sulfato) platinum (II) | 15.5 and 14 | 166% and 155% | 155% and 133% | 14 and 12 | 15 and 14 | -3.8 g and -2.4 g | -2.2 g and -1.2 g | 172% and 155% | – | – | – | –
19 and 32 | – | 0% | – | 0% | 0% | Aqua[erythro-1-(-3-hydroxyhenyl)-2-(2,6-dichloro-4-hydroxyphenyl) ethylenediamine](sulfato) platinum (II)(erythro-4-Ptso4) | 15.5 | 161% and 169% | 156% and 163% | 14 | 14.5 and 13.5 | -4.6 g and -2.6 g | -1.7 g and -1.9 g | – | 13 | -0.9 g and -1.5 g | 8 | –
86 and 91 | 21 and 22 | 39% | 9 and 11 | 117% | 141% | Aqua[threo-1-(-2-chloro-4-hydroxyhenyl)-2-(2,6-dichloro-4-hydroxyphenyl) ethylenediamine](sulfato) platinum (II)(threo-9-Ptso4) | 14 | 155% and 144% | – | 11.5 | 13 | -2.9 g and -1.9 g | -1.8 g and -1.2 g | 161% and 155% | 14 | -1.8 g and -2.4 g | 14.5 | MST [18]: 14; Estrogenic effect [19]: 14%; Estrogenic effect [20]: 35%; Estrogenic effect [21]: 10%
– | – | – | – | – | – | CISPLATIN | – | – | – | – | – | – | – | – | – | – | – | T/C [22]: 238%; MST [23]: 19; T-C [24]: -3.8 g
